This is a sample that favours compounds with a hit; in the whole collection about 5.2% have one here.
ZTA counter – counter-screen for EBNA-1 inhibitors: inhibitors of Epstein-Barr virus ZTA. P03206. ZTA-DNA binding, fluorescence polarization. inhibition, % at 11 µM. 0.15% of 320,000 active. AID 2234; in the data active = inhibition above about 33%
Target sequence (P03206 whole entry, looked up): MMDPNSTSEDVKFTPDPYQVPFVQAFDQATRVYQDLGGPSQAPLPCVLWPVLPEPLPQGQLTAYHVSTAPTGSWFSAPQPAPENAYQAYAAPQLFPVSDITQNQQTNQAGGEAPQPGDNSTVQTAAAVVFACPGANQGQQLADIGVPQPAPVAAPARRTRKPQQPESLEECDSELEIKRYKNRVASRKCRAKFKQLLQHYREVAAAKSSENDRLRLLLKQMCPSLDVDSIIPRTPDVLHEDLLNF
core dimer inh – HCV core protein dimerization inhibition; TR-FRET GST/Flag-core106 dimerization, 1536-well; inhibition, % at 5 µM; 0.33% of 300,000 active; AID 1899;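 active = inhibition above the mean of all tested compounds plus 3 SD, set per screening campaign, cut at about 45% in these data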
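System: GST/Flag-tagged HCV core106 proteins. Incubation: compound-protein-antibody incubation 4 h at 22.5 °C. Technique: HTRF with 340 nm excitation, 617/671 nm emission. Medium: KF-containing HEPES buffer, pH 7.45, DTT, CHAPS, BSA. Read-out: inhibition (%) from 671 over 617 nm ratio. Also added: Eu(K)-anti-GST 90 ng/mL plus XL665-anti-Flag 1 µg/mL.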
HCV NS3 hel inh – inhibitors of Hepatitis C virus NS3 helicase. 0.56% of 290,000 active. NS3 helicase DNA unwinding, Cy5 molecular beacon fluorescence. inhibition, % at 10.9 µM. AID 1800;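 active = inhibition above the mean of all tested compounds plus 3 SD, set per campaign, cut at about 35% in these data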;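 also: 0% = DMSO wells and 100% = thioflavine S control wells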
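System: Hepatitis C virus NS3 helicase domain fragment enzyme | Reagent: Annealed dual-labelled DNA beacon duplex, ATP-started | Compound dosing: 10.9 µM single point, 0.8% DMSO | Incubation: 1 h reaction at 25 °C, ATP-initiated | Technique: Cy5 fluorescence | Evaluation: Percent inhibition from t60/t0 fluorescence ratio | Benchmarks: Low DMSO, high thioflavine S at 110 µM | Replication: Singlicate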
ALR inh – human ALR oxidase inhibition via reduced H2O2 | AID 485317 | inhibition, % (concentration not given with the values) | 3.8% of 290,000 active | purified ALR, DTT oxidation, H2O2 HRP-luminol luminescence | P55789;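 active = mean replicate inhibition above about 79%, with every replicate also reaching it, limit read from the data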
Target sequence (P55789 whole entry, looked up): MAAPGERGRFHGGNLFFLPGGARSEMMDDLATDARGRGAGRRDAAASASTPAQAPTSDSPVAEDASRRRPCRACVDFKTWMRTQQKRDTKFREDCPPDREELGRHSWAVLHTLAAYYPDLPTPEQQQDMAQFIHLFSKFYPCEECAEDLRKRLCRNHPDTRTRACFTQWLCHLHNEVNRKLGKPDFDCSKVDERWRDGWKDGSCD
EBNA-1 inh – blocks EBNA-1 binding to DNA. 0.34% of 300,000 active. inhibition, % at 14.8 µM. EBNA-1 DNA binding, fluorescence polarization; in the data active = inhibition above about 28%
PfM18AAP inh – blocks P. falciparum M18 aspartyl aminopeptidase | recombinant PfM18AAP, H-Glu-NHMec fluorogenic cleavage | 1.2% of 290,000 active | AID 1822 | inhibition, % at 7.35 µM;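 active = inhibition above the campaign mean inhibition over all tested compounds plus 3 SD, cut at about 28% in these data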;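 also: 0% = plate median of test compound wells and 100% = 2 mM ZnCl2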
Active calls of the source: *; / = no result given.

SMILES | ZTA counter | core dimer inh | HCV NS3 hel inh | ALR inh | EBNA-1 inh | PfM18AAP inh
CCOC(=O)C1CCN(C(=O)C2CCCN(S(=O)(=O)c3ccc(OCC)c(Cl)c3)C2)CC1 (stereo not given) | -17 | 0 | / | -17 | -3 | /
CC(C)CC(NC(=O)/C(=C/c1ccco1)NC(=O)c1ccc(Br)o1)C(=O)O (stereo not given) | -9 | 0 | 15 | 4 | -7 | 3
N#C/C(=N\Nc1ccc(Cl)cc1)C(N)=S | -9 | -14 | 13 | 94* | 1 | 5
COc1cc(/C=c2\sc3n(c2=O)CCCN=3)ccc1O | -6 | -26 | 7 | 99* | 6 | 0
S=c1[nH]ncn1/N=C/c1ccccn1 | -19 | -3 | -2 | 92* | 4 | 21
COc1ccc(/C=N/NC(=O)c2ccccc2O)cc1Cn1cc(Cl)cn1 | -9 | 5 | 3 | 80* | 4 | -3
O=C1CC(N2CCN(c3ccccc3)CC2)C(=O)N1c1ccc(Cl)cc1 (stereo not given) | 12 | -4 | -4 | 42 | -9 | -5
CC(C)NC(=O)c1ccc(CSCc2ccccc2Cl)o1 | -3 | -6 | -8 | 99* | 0 | -7
COC(=O)c1cc(S(=O)(=O)NCCN2CCN(c3ccccc3F)CC2)c[nH]1 | -7 | -15 | 10 | 2 | -9 | 2
C[C@H](CO)N1C[C@H](C)[C@@H](CN(C)Cc2ccc(C(=O)O)cc2)Oc2c(NS(=O)(=O)c3cn(C)cn3)cccc2C1=O | / | / | / | -4 | / | /
CCC(=O)c1ccccc1OCCN1CCN(CC)CC1 | 2 | 2 | -25 | -14 | 3 | 31*
Cc1cccn2c(=O)c(C=O)c(Cl)nc12 | -8 | 3 | 9 | 98* | -1 | -10
COc1cc(/C=N/NC(=O)c2nnn(-c3nonc3N)c2-c2cccs2)ccc1O | 0 | -4 | -4 | 89* | -4 | 12
CCOC(=O)c1nn(-c2cccc(C)c2)c2nnc(Cc3ccc(C)cc3)c(=O)n12 | -6 | 14 | 1 | -1 | 4 | -1
Nc1cc(-c2ccccc2)nn1S(=O)(=O)c1ccc(Br)cc1 | -1 | 6 | 0 | 99* | -1 | 1
CCOC(=O)c1sc(=S)n(-c2ccc(C)cc2)c1N | 0 | 2 | 11 | 1 | 4 | 29*
O=C(Oc1ccc(-c2csnn2)cc1)c1cccs1 | -5 | 0 | -3 | -7 | 1 | 5
COc1ccc(-c2nc(NC(=O)Cn3cnnn3)sc2C)cc1 | 3 | 2 | -2 | / | 2 | 7
Cc1ccc2c(c1)N(CC(=O)N1CCCC1)C(=O)C(C)O2 (stereo not given) | -2 | -1 | 0 | -7 | 5 | -1
CCOc1cccc(/C=C(/C#N)c2nc3ccccc3[nH]2)c1OCC(=O)O | -7 | -2 | 8 | 98* | 5 | 8
CCN(CC)CCn1c(=S)[nH]c2ccc(Br)cc2c1=O | -12 | 0 | -2 | 97* | 0 | 20
O=C1C=C(c2ccc(CO)cc2)C[C@@H](c2ccc3c(c2)OCO3)C1 | 11 | / | / | 1 | / | /
Cc1nc([N+](=O)[O-])c(Sc2nc3ccccc3n2C)n1Cc1ccccc1 | 2 | -1 | -9 | 98* | 1 | -7
CC(C)(C)[C@H]1CCC(=O)N([C@H](CSc2ccccc2)Cc2ccccc2)CC1 | -18 | -2 | -16 | -3 | 5 | -6
N[C@@H](C(=O)N[C@@H]1C(=O)N2C(C(=O)O)=C(Cl)CS[C@H]12)c1ccccc1 | 13 | 2 | 6 | -34 | 5 | 5
SMILES | ZTA counter | core dimer inh | HCV NS3 hel inh | ALR inh | EBNA-1 inh | PfM18AAP inh
COC(=O)[C@H](Cc1ccccc1)NC(=O)N1CCN(c2ccc(F)cc2)CC1 | -1 | -1 | -8 | 98* | -5 | -8
c1ccc(C2=Nc3ccccc3OC2)cc1 | 1 | 2 | 2 | 21 | -2 | 31*
Cc1cccc(NC(=O)c2c([N+](=O)[O-])cnn2C)c1 | -5 | 0 | -1 | 3 | -1 | 1
COc1ccccc1N(CC(O)CN1CCOCC1)S(=O)(=O)c1ccccc1 (stereo not given) | 4 | -1 | 1 | / | -2 | 6
COc1ccccc1Nc1ncc(-c2cccs2)s1 | 9 | 50* | 2 | -4 | -2 | 7
Cc1ccc(NC(=S)NNC(=O)c2nn(C)c(C)c2Cl)cc1 | 0 | -15 | 0 | 90* | -3 | 7
CCOc1ccc(NC(C)c2cc(Cl)ccc2O)cc1 (stereo not given) | 6 | -6 | 2 | 99* | 3 | 3
CC(C)c1ccc(NC(=O)CN2C(=O)COc3ccc(S(=O)(=O)N4CCOCC4)cc32)cc1 | -2 | 3 | -8 | 2 | -7 | 0
COc1cc(CN2CCN(Cc3ccc(C(F)(F)F)cc3)CC2)cc(OC)c1OC | 5 | -9 | -21 | -7 | 0 | 0
COc1cccc(N2CCN(c3ccc4nnc(CCC(=O)Nc5ccc(C)cn5)n4n3)CC2)c1 | 11 | 7 | -38 | 21 | 11 | -4
CN(CCCNC(=O)Cn1c(=O)c2cccn2c2ccccc21)Cc1ccccc1 | 2 | -14 | 11 | -2 | 10 | 4
O=S(=O)(Nc1nc(-c2sccc2Cl)cs1)c1cc(Cl)ccc1Cl | 3 | 20 | 29 | 98* | 26 | 3
Cc1ccc(/C=N/Nc2cccc(C(=O)O)c2)s1 | -9 | -13 | 31 | 98* | -5 | 6
CCOC(=O)/C(C)=N/Nc1nc(-c2ccc(NC(C)=O)cc2)cs1 | 12 | 1 | -5 | 99* | 6 | 16
COc1cc(/C=N/Nc2ccc(Cl)c(C(=O)O)c2)ccc1OC(=O)c1cccs1 | 6 | 4 | 35 | 97* | -5 | 0
Nc1cc(=O)[nH]n1C1CCN(c2ccccc2)CC1 | 12 | -3 | 0 | 94* | -6 | -2
COc1ccc(CNc2ccc(Br)cc2)cc1 | 14 | 1 | -3 | 98* | 6 | -1
Cn1c(=O)c2c(nc(N/N=C/c3ccncc3)n2Cc2ccccc2)n(C)c1=O | -15 | 1 | -5 | 97* | -6 | 12
CCN(c1cccc(C)c1)S(=O)(=O)c1ccc(-c2ccc(=O)[nH]n2)o1 | -3 | 2 | 33 | 2 | -8 | 5
COc1ccccc1N(CC(O)CN1CCCCC1)S(=O)(=O)c1ccc(C)cc1 (stereo not given) | -10 | -5 | 10 | -1 | -3 | 2
COC(=O)C1=C(C)OC(N)=C(C#N)C1c1ccccc1 (stereo not given) | 5 | 0 | -4 | 3 | -3 | 0
N#C/C(=C\c1cccc(OCC(=O)O)c1)c1nc2ccccc2[nH]1 | -14 | 0 | 5 | 98* | -6 | 0
COc1ccccc1CCCNC(=O)C1CCC(=O)N(CCCN2CCCC2=O)C1 (stereo not given) | -11 | -3 | 2 | 1 | -3 | -1
Cc1ccccc1NC(=O)c1ccc(OCc2c(C)noc2C)cc1 | 7 | / | / | -4 | / | /
CC(NC(=O)CN1CCN(c2ccc(Cl)cc2)CC1)c1ccccc1 (stereo not given) | -5 | 1 | -13 | / | -10 | 1

From PubChem
